Most compounds without a hit are left out; they make up all but 0.58% or so of the library.
OXTR ag: activates the human oxytocin receptor | 320,000 tested, 0.32% active | CHO-OTR cells, Fluo-8 calcium fluorescence; normalized: DMSO 0%, oxytocin 100% | P30559 | activation, % at 3 µM;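 active means activation above the mean of all tested compounds plus 3 SD, cutoff set per screening run, cut at about 20% in these data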;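 further: peak over basal fluorescence ratio from a 100 s FLIPR kinetic read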
OXTR potentiate: human OXTR potentiation; P30559; CHO-OTR cells, Fluo-8 calcium fluorescence, potentiator mode; 0% = oxytocin EC15, 100% = EC100; activation, % at 3 µM; 320,000 tested, 0.061% active; AID 2445;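 active means activation above that plate's cutoff, the mean activation of tested compounds plus 3 SD, cut at about 6.6% in these data, passing the limit was not always enough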;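 further: 100% uses oxytocin at 75 nM as the full agonist control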
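Replication – single well per compound, singlicate · Assay system – CHO cell line stably expressing human OTR · Timing – 6 min pre-incubation, 100 s read · Measure – normalized max/min fluorescence ratio, % activation · Doses – 3.0 µM, one dose · Detection – Fluo-8 calcium dye fluorescence · Probe or stimulus – oxytocin near EC15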
V1aR counter: counter-screen for oxytocin receptor agonists: human V1a receptor agonists; P37288; CHO-V1R cells, Fluo-8 calcium fluorescence, agonist mode; 0% DMSO, 100% 3 nM vasopressin; activation, % at 3 µM; 320,000 tested, 0.25% active; AID 2797;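 active means activation above the mean activation of all tested compounds plus 3 SD, per screening run, cut at about 20% in these data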;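 further: signal is peak over basal fluorescence ratio across a 100 second FLIPR read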
Target sequence (P37288 whole entry, looked up): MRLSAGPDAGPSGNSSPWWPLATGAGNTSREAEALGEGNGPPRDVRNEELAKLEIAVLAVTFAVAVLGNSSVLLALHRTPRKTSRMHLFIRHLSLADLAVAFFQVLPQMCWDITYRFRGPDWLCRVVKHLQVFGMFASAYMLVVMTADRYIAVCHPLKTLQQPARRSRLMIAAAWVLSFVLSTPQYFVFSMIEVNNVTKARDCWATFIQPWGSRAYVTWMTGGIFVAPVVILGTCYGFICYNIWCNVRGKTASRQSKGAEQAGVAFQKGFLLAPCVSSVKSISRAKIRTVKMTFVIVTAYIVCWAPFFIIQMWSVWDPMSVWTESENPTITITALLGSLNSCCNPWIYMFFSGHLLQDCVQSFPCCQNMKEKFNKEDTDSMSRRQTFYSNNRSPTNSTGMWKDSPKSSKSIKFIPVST
TRPN1 ag: activates the zebrafish TRPN1 channel. HEK293 zebrafish TRPN1-YFP, Fluo-8 calcium fluorescence; 100% = response to 87 µM carbachol. 220,000 tested, 0.18% active. activation, % at 3 µM. AID 1424;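 active means activation above its plate's cutoff, the mean activation of test wells on that plate plus 3 SD, cut at about 19% in these data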;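 further: 0% = DMSO alone and 100% = 87 µM carbachol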
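Material: zebrafish TRPN1-YFP in HEK293 cells; Doses: single test compound dose, 3 µM nominal, 0.3% DMSO; Timing: dye loading 1 h at 37 °C, then 30 min room temperature; Technique: intracellular calcium fluorescence with Fluo-8; Benchmarks: high carbachol 87 µM, low DMSO alone.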
TRPML3 agonist: human mucolipin-3 channel agonism; AID 1448; activation, % at 3 µM; HEK293 TRPML3-YFP, Fluo-8 calcium fluorescence; 100% = the carbachol control signal; Q8TDD5; 220,000 tested, 0.29% active;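 active means activation above its plate's cutoff, the mean activation of the plate's test wells plus 3 SD, cut at about 12% in these data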;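 further: 0% = DMSO only wells and 100% = carbachol wells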
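Test system – HEK293 line with stable expression of human TRPML3-YFP channel · Control set – carbachol 87 µM final as high control (100%), DMSO as low control (0%) · Signal – Fluo-8 calcium dye fluorescence, ex 470-495, em 515-575 nm · Incubation – 1-h 37 °C dye load, 5-s basal, 120-s post-compound reads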
TRPN1 ag 2: activates zebrafish TRPN1, counter-screen for TRPML3 agonists | activation, % at 3 µM | 310 tested, 10% active | HEK293 zebrafish TRPN1-YFP, Fluo-8 calcium fluorescence; scaled: carbachol wells 100%, DMSO wells 0% | shares compounds with TRPML3 agonist;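 active means mean activation over replicates above a set limit taken from the earlier TRPN1 channel primary screen, cut at about 19% in these data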;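 further: 100% = carbachol and 0% = 0.3% DMSO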
TRPML3 ag conf: confirmation of human TRPML3 channel agonists | shares compounds with TRPML3 agonist | 310 tested, 80% active | activation, % at 3 µM | HEK293 TRPML3-YFP, Fluo-8 calcium fluorescence; 100% set by carbachol, 0% by DMSO | AID 1526;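 active means activation above a set limit derived from the earlier primary screen, cut at about 12% in these data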
The depositor's hits bear a star; . = no result shown.

SMILES | OXTR ag | OXTR potentiate | V1aR counter | TRPN1 ag | TRPML3 agonist | TRPN1 ag 2 | TRPML3 ag conf
CN(C)S(=O)(=O)N1CCN(c2cc(Cl)ccc2Cl)CC1 | -0.5 | -11.2 | 0.4 | -1.0 | 16.2* | -1.9 | 17.8*
COC(=O)c1ccc(CSc2nc(-c3ccco3)cc(C(F)(F)F)n2)o1 | -0.7 | -8.9 | -0.3 | 0.0 | 0.1 | . | .
Cc1ccc(C(=O)NNC(=S)NC(=O)c2ccco2)cc1 | 45.2* | -14.9 | 63.9* | 17.7 | 28.5* | 39.5* | 36.2*
O=C(c1ccccc1F)N(NC(=O)C(O)(c1ccccc1)c1ccccc1)c1ccccc1 | -1.8 | -8.0 | -0.9 | -2.6 | 18.2* | -1.6 | 30.4*
CN(C)S(=O)(=O)c1cc([N+](=O)[O-])ccc1N1CCCCCC1 | -1.1 | -12.1 | -0.7 | -0.7 | 16.0* | 0.7 | 14.5*
CC(SCc1ccccc1)C(=O)Nc1ccc(F)cc1 (stereo not given) | -2.7 | -4.2 | 0.0 | -3.1 | -0.7 | . | .
Cc1ccc(S(=O)(=O)Nc2ccccc2C(=O)Nc2nc(-c3ccc(F)cc3)cs2)cc1 | 12.5 | -14.9 | 10.2 | 14.2 | 11.8* | 21.1* | 9.6
CS(=O)(=O)NCc1nnc(SCC(=O)NC2CCCCC2)n1-c1ccc(F)cc1 | -0.3 | 4.2 | 0.8 | -0.3 | 0.4 | . | .
CC(=O)Nc1cccc(OC(=O)c2ccoc2C)c1 | -0.6 | -13.4 | 0.1 | 0.1 | 13.2* | 1.5 | 4.3
CN(C)S(=O)(=O)N1CCN(c2ccccc2Cl)CC1 | 0.3 | -7.9 | 0.2 | 0.8 | 2.7 | . | .
O=C(CCN=C1NS(=O)(=O)c2ccccc21)OCC(=O)c1ccc(F)cc1 | 1.8 | -4.8 | 4.1 | . | . | . | .
O=C1C(Cl)=C(N2CCN(Cc3ccccc3)CC2)C(=O)N1Cc1ccccc1 | -0.3 | -2.1 | 1.4 | -0.3 | 20.3* | -0.3 | 25.5*
CC(C)[C@H](NS(=O)(=O)c1ccccc1)C(=O)OCC(=O)Nc1ccccc1Sc1ccccc1 | -0.3 | -11.3 | 0.3 | -3.0 | 41.6* | 0.5 | 65.9*
COc1ccc2c(C)nc(Nc3nc(-c4ccccc4)cc(=O)[nH]3)nc2c1 | -0.4 | 2.0 | -0.7 | 0.4 | 0.4 | . | .
CCCCN1C(=O)/C(=C/C=C2\Oc3ccccc3N2CC)SC1=S | . | . | . | 8.6 | 2.9 | . | .
CC(=O)c1ccc(N2CCN(S(=O)(=O)c3ccc4ccccc4c3)CC2)cc1 | 0.1 | -6.6 | 1.7 | . | . | . | .
Cn1cc(CN2CCCC(C(=O)Nc3cccc(-c4cc5ccccc5[nH]4)c3)C2)cn1 (stereo not given) | 7.9 | -14.3 | 4.5 | . | . | . | .
Cc1ccc(NC2=C(NCCO)C(=O)c3ccccc3C2=O)cc1 | -1.4 | -0.3 | -1.1 | 2.0 | 0.3 | . | .
Cc1ccc(Cl)cc1NC(=S)N(CCN(C)C)C(C)c1ccccn1 (stereo not given) | -0.3 | 5.4 | 0.3 | 0.0 | 0.2 | . | .
CCCCn1c(C)cc(C)c(S(=O)(=O)c2ccccc2C)c1=O | -1.4 | -9.1 | -0.9 | -1.6 | 17.8* | -2.0 | 58.3*
O=C1c2cccc3c(N4CCCCC4)ccc(c23)C(=O)N1c1ccc(Cl)cn1 | . | . | . | 5.8 | 6.2 | . | .
COc1ccc(NC(=O)c2cc([N+](=O)[O-])ccc2O)cc1 | 12.1 | -15.7 | 6.8 | 17.0 | 14.5* | 26.1* | 10.9
O=C1C=C(NNC(=O)c2ccncc2)CC(c2ccccc2)C1 (stereo not given) | 7.0 | -13.7 | 11.7 | 17.8 | 18.7* | 0.8 | 0.1
Cc1nn(C(C)(C)C)c(OC(=O)C2CCCC2)c1S(=O)(=O)c1ccccc1 | . | . | . | 0.2 | 15.5* | -0.7 | 23.3*
CC(=O)Nc1ccc(-c2cn3c(n2)SCC3)cc1 | 0.8 | -8.1 | 1.0 | . | . | . | .
COc1ccccc1C1CN=NC12CCCc1ccccc1C2=O (stereo not given) | -2.0 | -7.4 | -0.7 | -1.5 | 24.1* | -0.1 | 91.1*

Screening results as filed in PubChem.
